Screening results deposited in PubChem by several laboratories.
M1 agonist – agonists of M1 muscarinic receptor; AID 626; actives 3% (n = 64,000); B-score at 10 µM; CHO-M1 cells, Fluo-4 calcium fluorescence, agonist mode; stronger effect = higher value;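 active = fluorescence rise, raw or as B-score row- and column-corrected plate score, outside the 99.7% band of its plate's samples, either direction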
D1 mod – allosteric modulators of human D1 dopamine receptor; HEK293 D1, CRE-luciferase, dopamine EC30 potentiation; actives deviate in either direction; P21728; actives 5.9% (n = 58,000); B-score at 10 µM;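 active = luminescence count or its row- and column-corrected plate score outside the 99.7% band of the plate's sample wells, on either side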
SF1 activator – activates the human nuclear receptor SF-1. CHO-K1 Gal4-SF-1 LBD luciferase reporter; % increase over DMSO SF-1-specific signal. activation, % at 10 µM. actives 1.9% (n = 65,000);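 active = activation above the mean activation of all tested compounds plus 3 SD, cut at about 50% in these data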
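Assay system: CHO-K1 cells co-transfected with Gal4 DBD–human SF-1 LBD, 5xGal4 luciferase reporter; doses: 10 µM only; incubation: 20 h compound exposure at 37 °C after 1 h cell settling; signal: luciferase light emission; evaluation: percent activation versus DMSO; repeats: one test per compound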
M1 antag – blocks the rat M1 muscarinic receptor response to acetylcholine | P08482 | CHO-M1 cells, Fluo-4 calcium, ACh EC80 antagonist mode; stronger effect = lower value | B-score at 10 µM | actives 3.4% (n = 64,000);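 active = calcium fluorescence response, raw or row-and-column corrected B-score, differing from the plate sample mean either way at a set confidence level, mostly lower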
mHtt clearance – mutant huntingtin protein clearance; actives 0.42% (n = 47,000); inhibition, % at 1.5 µM; HeLa Exon1htt(103Q)mCFP, aggregate imaging; zero = plate's median compound well;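 active = inhibition of aggregate fluorescence above about 70%, also judged a hit by eye on the cell image, limit read from the data, passing the limit was not always enough; inconclusive = no rule stated for this call; inactive = not judged a hit on image review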;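 also: cells exposed to compound for three days before fixation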
RORA act – activates the human nuclear receptor RORA; P35398; CHO-K1 Gal4-RORA LBD luciferase reporter, luminescence; percent increase over mock-subtracted basal signal; activation, % at 10 µM; actives 1.5% (n = 65,000);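 active = activation above the mean of all tested compounds plus 3 SD, cut at about 49% in these data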
M1 agonist conf – rat M1 muscarinic agonism, confirmation. shares compounds with M1 agonist. CHO-M1 cells, Fluo-4 calcium fluorescence, agonist mode; actives lie on both sides. fluorescence change (max-min) at 10 µM. actives 19% (n = 1,700). AID 1488;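 active = fluorescence change differs from the solvent-only DMSO control mean at a set confidence level in both duplicate runs; inconclusive = differs from solvent-only control mean in just one of two runs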;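 also: an EC20 dose of acetylcholine follows compound addition during the same imaging run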
M4 agonist ctr – activates rat M4 receptor in counter-screen for M1 agonists. AID 1741. actives 9% (n = 1,700). shares compounds with M1 agonist. CHO M4/Gqi5 cells, Fluo-4 calcium fluorescence, agonist mode; actives lie on both sides. fluorescence change (max-min) at 10 µM;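 active = fluorescence change differing from the plate's solvent-only control wells at 99.7% confidence in both duplicates, whether higher or lower; inconclusive = differs from solvent controls in only one of two duplicates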
Target sequence (P08485 whole entry, looked up): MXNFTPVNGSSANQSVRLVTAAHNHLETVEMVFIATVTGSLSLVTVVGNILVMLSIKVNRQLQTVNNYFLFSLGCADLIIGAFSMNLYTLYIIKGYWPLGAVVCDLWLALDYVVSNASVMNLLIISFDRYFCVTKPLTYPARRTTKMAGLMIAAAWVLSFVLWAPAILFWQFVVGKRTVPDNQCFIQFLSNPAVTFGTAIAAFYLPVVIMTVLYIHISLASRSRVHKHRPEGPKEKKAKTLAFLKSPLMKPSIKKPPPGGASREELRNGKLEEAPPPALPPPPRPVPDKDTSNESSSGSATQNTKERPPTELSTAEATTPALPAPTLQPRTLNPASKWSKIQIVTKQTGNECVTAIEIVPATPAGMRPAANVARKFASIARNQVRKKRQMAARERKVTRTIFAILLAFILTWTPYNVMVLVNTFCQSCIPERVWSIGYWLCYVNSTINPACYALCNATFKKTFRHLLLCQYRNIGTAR
A number is an active result; . = inactive; ? = inconclusive; / = no result given. An excerpt weighted towards active compounds, which were near 11% of everything screened.

SMILES	M1 agonist	D1 mod	SF1 activator	M1 antag	mHtt clearance	RORA act	M1 agonist conf	M4 agonist ctr
O=C(NC1CCCCC1)C(c1ccco1)N(Cc1ccco1)C(=O)c1ccco1 (configuration not stated)	.	.	.	.	.	.	/	/
Cn1c(=O)c2nc(NCc3ccccc3)cnc2n(C)c1=O	10	.	.	.	.	.	203	166
O=C(Cn1ncc2c(=O)oc3ccccc3c21)N1CCCN(Cc2ccccc2F)C1	5.98	.	.	.	/	.	.	.
CCOC(=O)Cc1cnc(NC(=O)c2ccccc2)s1	3.21	.	.	.	/	.	.	?
COCCn1c(CN2CCN(c3ccccc3F)CC2)nc2c1c(=O)n(C)c(=O)n2C	.	.	.	.	/	.	/	/
COc1ccc(-n2c(C)nc3c(cnn3-c3ccc(Cl)cc3)c2=O)cc1	4.14	.	.	.	/	.	.	.
O=C(NCCc1ccccc1)c1ccc(Cl)nc1	/	/	/	/	.	/	/	/
COc1cc(-c2nc3cnccn3c2Nc2ccccc2)ccc1O	5.5	.	.	.	/	.	.	.
COc1ccc(-n2nnnc2SCC(=O)c2ccc(O)c(O)c2)cc1	10.7	.	.	.	.	.	.	.
Cc1ccccc1N(CC(N)=O)S(C)(=O)=O	.	.	.	.	.	.	/	/
CCCNS(=O)(=O)c1ccc(CCC(=O)N2CCCCC2)cc1	4.8	.	.	.	/	.	?	.
COCCNC(=O)CN1CCC(n2c(C)nc3cc(C(F)(F)F)ccc32)CC1	.	.	.	.	/	.	/	/
COc1ccc(CCNc2c(C)c(C)nc3ncnn23)cc1	3.3	.	.	-1.2	.	.	.	.
CCc1nnc(NC(=O)Nc2ccccc2OC)s1	.	.	.	.	.	.	/	/
CCn1c(SCC(=O)c2cc(C)n(CC3CCCO3)c2C)nc2ccccc21 (configuration not stated)	5.3	.	.	.	/	.	?	.
CC(=O)N1CCc2cc(S(=O)(=O)NCCC3=CCCCC3)ccc21	.	.	.	.	/	.	/	/
COc1cc(OC)cc(C(C(=O)NCc2ccccc2)N(Cc2ccco2)C(=O)c2ccno2)c1 (configuration not stated)	7.11	/	.	.	/	.	.	?
COc1ccc(/C=N/n2cc(-c3ccc(OC)cc3)nc2N)cc1	.	.	.	.	.	.	/	/
O=C(CCCCCN1C(=O)c2ccccc2C1=O)Nc1ccc(F)cc1	/	/	/	/	.	/	/	/
N#CC1=C(N)Oc2n[nH]c(-c3cccs3)c2C1c1ccco1 (configuration not stated)	37.3	.	.	.	.	.	138	115
O=C(Cn1nnc(-c2ccccc2)n1)OCc1csc(-c2ccccc2)n1	13.6	.	.	.	/	.	.	.
CCOC(=O)CNC(=O)c1cc(-c2ccc3c(c2)OCCO3)oc1C	.	.	.	.	.	.	/	/
CCOC(=O)C1CCN(C(=O)c2cc3c(-c4ccc(OC)c(OC)c4)nn(C)c3s2)CC1	2.28	.	.	.	.	.	.	.
CCOc1ccccc1C1C(C#N)=C(N)SC(N)=C1C#N	.	.	.	.	.	.	/	/
CCN1CCN(Cc2ccc(NC(=O)Nc3ccccc3)cc2)CC1	6.51	-5.76	.	.	.	.	.	.
SMILES	M1 agonist	D1 mod	SF1 activator	M1 antag	mHtt clearance	RORA act	M1 agonist conf	M4 agonist ctr
CCOC(=O)c1sc2nc3c(cc2c1N)COC(C(C)C)C3 (configuration not stated)	/	/	/	/	.	/	/	/
c1ccc(-c2nc(N3CCCCCC3)c3ccccc3n2)nc1	.	.	.	.	.	.	/	/
Cc1cc(-c2ccccc2)nc(N2CCC(C(=O)NCC3CCCCC3)CC2)n1	/	/	/	/	.	/	/	/
CCCCOc1ccc(/C(N)=N/O)cc1	.	.	.	.	/	.	/	/
Cc1ccc(N2CC(C(=O)Nc3ccccn3)CC2=O)cc1 (configuration not stated)	4.57	.	.	.	.	.	?	.
CC(=O)c1cc(OC(=O)c2ccncc2)ccc1OC(=O)c1ccncc1	4.38	.	.	.	/	.	.	.
COc1ccc2[nH]c(=O)c(CN(Cc3cccnc3)C(=O)Nc3ccccc3)cc2c1	3.51	/	.	.	/	.	-27.9	?
Cc1ccc(OCC(=O)Nc2cccc(-c3nnc(-c4ccccc4)o3)c2)cc1	.	.	.	.	/	.	/	/
CCc1nnc(NC(=O)C(C)N2C(=O)C3C4C=CC(C4)C3C2=O)s1 (configuration not stated)	.	/	.	.	.	.	/	/
c1ccc(-c2nc(-n3ccnc3)nc(-n3ccnc3)n2)cc1	7.86	.	.	.	/	.	.	.
CCOC(=O)CNC(=O)CSc1nnc(-c2ccco2)n1N	2.3	.	.	.	/	.	-27	-89
Cc1csc(SCCn2c(N3CCN(c4ccccc4)CC3)nc3c2c(=O)[nH]c(=O)n3C)n1	5.38	.	.	-2.47	.	.	?	.
CN1C(=O)C2(N=c3ccccc3=N2)c2ccccc21	.	/	.	.	.	.	/	/
COc1ccc(C(=O)CSc2nnc(CNc3nc(-c4ccccc4)cs3)n2C)cc1	.	.	.	.	.	.	/	/
COC(=O)c1ccc(CC(=O)c2ccc(O)cc2O)o1	20	-2.2	.	.	.	.	.	.
COc1ccc(N2C(=O)NC(NC(=O)c3ccncc3)(C(F)(F)F)C2=O)cc1 (configuration not stated)	/	/	/	/	.	/	/	/
c1c2c(cc3sc(N4CCCCC4)nc13)OCO2	.	.	.	.	.	.	/	/
CC12CCC(C(=O)N3CCN(c4ccccc4)CC3)(CC1=O)C2(C)C (configuration not stated)	.	.	.	.	/	.	/	/
Cc1ccc2c(c1)-c1c(cnn1CC(=O)N1CCCN(Cc3ccccc3F)C1)CO2	3.44	-2.94	.	.	/	.	?	.
CCOC(=O)C(CC)n1cnc2c(nnn2-c2ccc(C)cc2)c1=O (configuration not stated)	6.41	.	.	.	/	.	.	-70.6
COc1ccc2oc(=O)c(C(=O)N3c4ccccc4CC3C)cc2c1 (configuration not stated)	/	/	/	/	.	/	/	/
